Test results published in ChEMBL document CHEMBL5653605, “Reduced VEGF production, angiogenesis, and vascular regrowth contribute to the antitumor properties of dual mTORC1/mTORC2 inhibitors” (Cancer Res, 2011).
Activity calls are given as the source filed them.

Experiments:
mTORC2 = mTORC2 (Homo sapiens, UniProt P42345); experiment: Competitive inhibition of mTORC2 immunoprecipitated from human HeLa cells using His-tagged 4E-BP1 as substrate incubated for 30 mins in presence of ATP by chemiluminescence based ELISA
How it was run: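 Native mTORC1 or mTORC2 complex immunoprecipitated from HeLa lysates; kinase reaction run at 1 mM ATP.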

[1] = target: Phosphatidylinositol 4,5-bisphosphate 3-kinase catalytic subunit alpha isoform (Homo sapiens, UniProt P42336); experiment: Inhibition of PI3Kalpha (unknown origin) in presence of ATP by HTRF assay
[2] = target: Phosphatidylinositol 4,5-bisphosphate 3-kinase catalytic subunit beta isoform (Homo sapiens, UniProt P42338); experiment: Inhibition of PI3Kbeta (unknown origin) in presence of ATP by HTRF assay
How it was run: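 PI3K activity by HTRF assay at […] ATP.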

[3] = target: DNA-dependent protein kinase catalytic subunit (Homo sapiens, UniProt P78527); experiment: Inhibition of DNA-PK activity (unknown origin) presence of ATP
DNA-dependent protein kinase catalytic subunit, sequence (P78527 whole entry): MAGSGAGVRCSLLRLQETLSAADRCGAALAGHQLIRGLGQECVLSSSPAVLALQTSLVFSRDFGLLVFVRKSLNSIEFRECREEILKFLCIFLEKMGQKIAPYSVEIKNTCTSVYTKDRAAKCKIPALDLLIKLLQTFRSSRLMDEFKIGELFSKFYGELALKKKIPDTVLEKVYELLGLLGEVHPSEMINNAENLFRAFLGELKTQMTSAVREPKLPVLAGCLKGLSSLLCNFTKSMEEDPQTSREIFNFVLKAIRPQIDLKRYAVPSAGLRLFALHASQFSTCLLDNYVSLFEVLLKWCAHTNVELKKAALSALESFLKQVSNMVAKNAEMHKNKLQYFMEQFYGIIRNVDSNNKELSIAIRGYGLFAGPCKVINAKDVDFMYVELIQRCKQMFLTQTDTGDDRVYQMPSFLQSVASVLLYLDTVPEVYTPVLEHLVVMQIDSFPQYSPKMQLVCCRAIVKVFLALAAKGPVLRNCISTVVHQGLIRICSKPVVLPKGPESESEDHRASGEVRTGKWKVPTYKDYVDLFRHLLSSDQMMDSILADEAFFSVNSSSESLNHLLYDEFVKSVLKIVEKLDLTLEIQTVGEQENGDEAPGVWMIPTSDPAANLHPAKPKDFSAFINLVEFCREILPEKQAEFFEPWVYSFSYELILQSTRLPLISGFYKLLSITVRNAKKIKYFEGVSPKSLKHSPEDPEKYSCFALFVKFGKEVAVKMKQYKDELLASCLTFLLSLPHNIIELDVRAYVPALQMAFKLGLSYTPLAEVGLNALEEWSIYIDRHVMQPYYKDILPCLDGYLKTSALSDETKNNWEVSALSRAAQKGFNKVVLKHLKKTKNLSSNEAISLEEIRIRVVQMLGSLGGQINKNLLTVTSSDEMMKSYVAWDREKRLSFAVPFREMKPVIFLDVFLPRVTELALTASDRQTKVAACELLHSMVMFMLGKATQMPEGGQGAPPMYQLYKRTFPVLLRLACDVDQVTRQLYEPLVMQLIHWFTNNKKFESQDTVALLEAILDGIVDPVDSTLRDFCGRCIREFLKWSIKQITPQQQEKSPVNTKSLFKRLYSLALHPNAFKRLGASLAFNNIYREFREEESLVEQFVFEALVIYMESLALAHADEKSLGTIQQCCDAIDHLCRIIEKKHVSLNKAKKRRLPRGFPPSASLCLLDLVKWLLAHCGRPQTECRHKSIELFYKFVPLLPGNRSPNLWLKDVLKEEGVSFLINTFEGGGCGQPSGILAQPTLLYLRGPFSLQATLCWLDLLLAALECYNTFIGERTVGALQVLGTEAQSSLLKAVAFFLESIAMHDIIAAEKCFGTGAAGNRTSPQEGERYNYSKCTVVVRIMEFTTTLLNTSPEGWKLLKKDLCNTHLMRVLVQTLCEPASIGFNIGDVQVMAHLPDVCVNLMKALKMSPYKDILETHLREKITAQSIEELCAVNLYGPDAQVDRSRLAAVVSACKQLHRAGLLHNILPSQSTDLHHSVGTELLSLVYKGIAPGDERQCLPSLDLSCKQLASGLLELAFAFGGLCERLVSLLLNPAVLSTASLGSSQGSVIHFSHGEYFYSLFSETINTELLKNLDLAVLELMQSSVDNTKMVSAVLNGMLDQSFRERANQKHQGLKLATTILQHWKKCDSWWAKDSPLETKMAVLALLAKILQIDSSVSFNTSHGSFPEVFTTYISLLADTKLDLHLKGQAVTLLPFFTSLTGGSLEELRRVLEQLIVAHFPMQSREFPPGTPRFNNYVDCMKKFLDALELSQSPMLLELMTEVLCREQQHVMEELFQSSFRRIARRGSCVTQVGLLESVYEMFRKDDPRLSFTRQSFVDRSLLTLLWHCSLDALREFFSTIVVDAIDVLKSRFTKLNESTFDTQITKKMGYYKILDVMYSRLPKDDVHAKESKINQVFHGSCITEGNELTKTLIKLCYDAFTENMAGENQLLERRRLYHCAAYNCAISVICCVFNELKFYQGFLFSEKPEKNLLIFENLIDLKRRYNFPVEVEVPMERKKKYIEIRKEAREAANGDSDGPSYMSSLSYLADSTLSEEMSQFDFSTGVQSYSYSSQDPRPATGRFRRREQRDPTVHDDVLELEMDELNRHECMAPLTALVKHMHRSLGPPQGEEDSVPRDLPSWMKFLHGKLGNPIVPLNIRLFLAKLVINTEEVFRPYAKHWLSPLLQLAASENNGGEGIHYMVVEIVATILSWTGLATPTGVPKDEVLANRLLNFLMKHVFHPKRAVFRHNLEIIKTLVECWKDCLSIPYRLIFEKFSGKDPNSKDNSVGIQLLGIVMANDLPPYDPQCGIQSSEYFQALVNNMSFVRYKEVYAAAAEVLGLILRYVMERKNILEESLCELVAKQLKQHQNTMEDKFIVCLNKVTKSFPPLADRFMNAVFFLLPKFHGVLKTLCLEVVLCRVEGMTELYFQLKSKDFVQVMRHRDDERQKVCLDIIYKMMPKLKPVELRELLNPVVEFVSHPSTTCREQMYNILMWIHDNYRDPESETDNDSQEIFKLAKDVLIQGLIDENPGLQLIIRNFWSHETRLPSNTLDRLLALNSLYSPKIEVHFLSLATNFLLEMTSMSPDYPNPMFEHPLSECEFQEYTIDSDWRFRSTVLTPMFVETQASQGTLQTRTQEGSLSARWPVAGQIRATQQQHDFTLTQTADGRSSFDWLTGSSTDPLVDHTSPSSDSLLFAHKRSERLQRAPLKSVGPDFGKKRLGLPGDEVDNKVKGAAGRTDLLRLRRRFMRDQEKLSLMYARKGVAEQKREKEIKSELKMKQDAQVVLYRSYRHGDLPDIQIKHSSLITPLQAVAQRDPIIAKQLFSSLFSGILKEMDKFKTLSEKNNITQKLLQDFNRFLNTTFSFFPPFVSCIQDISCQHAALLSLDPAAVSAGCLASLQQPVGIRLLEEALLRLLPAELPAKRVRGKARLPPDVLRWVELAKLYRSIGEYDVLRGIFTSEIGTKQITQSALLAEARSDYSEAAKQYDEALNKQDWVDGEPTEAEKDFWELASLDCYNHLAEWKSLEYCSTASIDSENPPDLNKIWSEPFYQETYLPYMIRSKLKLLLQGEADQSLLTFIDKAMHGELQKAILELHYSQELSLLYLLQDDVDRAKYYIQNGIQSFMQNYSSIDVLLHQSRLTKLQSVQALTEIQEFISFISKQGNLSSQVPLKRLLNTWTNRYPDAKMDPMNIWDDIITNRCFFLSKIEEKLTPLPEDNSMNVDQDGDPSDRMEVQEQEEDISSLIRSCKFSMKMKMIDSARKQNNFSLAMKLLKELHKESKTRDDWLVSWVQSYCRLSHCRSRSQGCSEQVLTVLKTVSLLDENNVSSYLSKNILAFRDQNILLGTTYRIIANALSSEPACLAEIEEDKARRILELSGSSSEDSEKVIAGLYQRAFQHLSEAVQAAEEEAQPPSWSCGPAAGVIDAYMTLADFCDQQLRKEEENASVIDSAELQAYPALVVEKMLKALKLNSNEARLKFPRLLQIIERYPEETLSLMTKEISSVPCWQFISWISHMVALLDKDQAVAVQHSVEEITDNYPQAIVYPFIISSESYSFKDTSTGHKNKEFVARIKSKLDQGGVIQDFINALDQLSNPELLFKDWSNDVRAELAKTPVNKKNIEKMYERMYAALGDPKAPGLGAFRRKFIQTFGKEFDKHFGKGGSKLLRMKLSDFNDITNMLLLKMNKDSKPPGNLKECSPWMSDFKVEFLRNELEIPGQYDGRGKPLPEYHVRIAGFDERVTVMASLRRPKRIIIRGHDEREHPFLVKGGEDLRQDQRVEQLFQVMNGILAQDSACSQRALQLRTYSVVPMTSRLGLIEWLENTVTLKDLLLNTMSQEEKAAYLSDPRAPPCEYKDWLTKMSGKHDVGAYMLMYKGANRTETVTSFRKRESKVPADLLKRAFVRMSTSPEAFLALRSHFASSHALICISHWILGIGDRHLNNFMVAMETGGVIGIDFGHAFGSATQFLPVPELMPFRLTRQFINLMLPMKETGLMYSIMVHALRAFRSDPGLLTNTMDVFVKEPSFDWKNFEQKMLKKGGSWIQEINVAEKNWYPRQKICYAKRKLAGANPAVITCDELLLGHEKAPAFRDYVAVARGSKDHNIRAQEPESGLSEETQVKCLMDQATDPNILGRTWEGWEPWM

[4] = target: Eukaryotic translation initiation factor 4E-binding protein 1 (Homo sapiens) (UniProt Q13541); experiment: Inhibition of 4E-BP1 phosphorylation at Ser 37/46 residues in serum deprived/insulin stimulated human OVCAR-3 cells harboring PTEN and wild type PI3K preincubated for 2 hrs followed by insulin stimulation and measured immediately by Western blot analysis; assay type: cell-based; conditions: dose 0.001-10 µM
OVCAR-3 = experiment: Inhibition of S6K phosphorylation at 235/236 residues in serum deprived/insulin stimulated human OVCAR-3 cells harboring PTEN and wild type PI3K at 0.001 to 10 uM preincubated for 2 hrs followed by insulin stimulation and measured immediately by Western blot analysis; assay type: cell-based; conditions: dose 0.001-10 µM
[5] = Drug concentration in nu/nu CD-1 mouse plasma xenografted with human GEO cells at 75 mg/kg administered for 14 days and measured 1 hr post last dose; assay type: ADME, organism-based
GEO = experiment: Antitumor activity against human GEO cells xenografted in nu/nu CD-1 mouse assessed as slower tumor growth at 75 mg/kg administered twice a day for 14 days and measured twice weekly; assay type: functional, organism-based; conditions: time 14.0 day
Mus musculus [6] = experiment: In vivo inhibition of 4E-BP1 phosphorylation in RIP-Tag2 mouse with pancreatic islet cell carcinoma 75 mg/kg, po bid administered via gavage and measured after 7 days by immunohistochemistry; assay type: functional, organism-based; conditions: time 7.0 day
How it was run: (§1)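 RIP-Tag2 mice aged 9–10 weeks dosed 75 mg/kg BID by gavage for 7 days, vehicle Labrifil or water; perfusion fixation, 60–80 µm tumor sections immunostained for phospho-4E-BP1, phospho-Akt or phospho-S6K with CD31; fluorescence/confocal imaging; 3–8 mice per group.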

Mus musculus [7] = experiment: In vivo inhibition of S6K phosphorylation in RIP-Tag2 mouse with pancreatic islet cell carcinoma 75 mg/kg, po bid administered via gavage and measured after 7 days by immunohistochemistry; assay type: functional, organism-based; conditions: time 7.0 day; how it was run: as §1
[8] = system: Pancreatic islet cell carcinoma; experiment: (§2) Antitumor activity against pancreatic islet cell carcinoma in RIP-Tag2 mouse assessed as reduction in VEGF production by measuring reduction in tumor cell associated fluorescence intensity at 75 mg/kg, po bid administered via gavage and measured after 7 days by immunohistochemical staining based confocal microscopic analysis relative to control; assay type: functional; set-up: scale not given: the % may be the effect or the level left; conditions: time 7 day
How it was run: (§3)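 Treatment began in RIP-Tag2 mice at 9–10 weeks: 75 mg/kg gavage BID for 1, 4 or 7 days, or 20 mg/kg ip QD for 7 days; vehicle Labrifil or water. Tissue fixed by vascular perfusion and 60–80 µm sections stained for VEGF with CD31. VEGF fluorescence intensity measured over whole tumor, tumor cells, or tumor vessels. 3–8 mice/group; ANOVA, Fisher PLSD.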

[9] = system: Pancreatic islet cell carcinoma; experiment: as §2, with “tumor vessels” for “tumor cell”, “after 1 to” for “after”; assay type: functional; set-up: scale not given: the % may be the effect or the level left; conditions: time 1-7 day; how it was run: as §3
[10] = system: Pancreatic islet cell carcinoma; experiment: Antitumor activity against pancreatic islet cell carcinoma in RIP-Tag2 mouse assessed as reduction in VEGF-B expression at 75 mg/kg, po bid administered via gavage and measured after 1 to 7 days by immunoprecipitation based densitometric analysis; assay type: functional, organism-based; conditions: time 1-7 day
How it was run: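 VEGF in tumor lysates from treated RIP-Tag2 mice (9–10 weeks old at start; 75 mg/kg gavage BID or 20 mg/kg ip QD) measured with mouse angiogenesis antibody arrays, read as pixel density. 3–8 mice/group, SEM; ANOVA with Fisher PLSD.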

[11] = system: Pancreatic islet cell carcinoma; experiment: Antivascular activity against pancreatic islet cell carcinoma in RIP-Tag2 mouse assessed as reduction in CD31-positive tumor blood vessels at 75 mg/kg, po bid administered via gavage and measured after 7 days by immunohistochemical staining based fluorescence microscopic analysis relative to control; assay type: functional; set-up: scale not given: the % may be the effect or the level left; conditions: time 7 day
How it was run: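 For 7 days, RIP-Tag2 mice, 9–10 weeks old, received 75 mg/kg gavage BID, 200 mg/kg gavage QD, or 20 mg/kg ip QD. Perfusion-fixed tumors cut at 60–80 µm and stained for CD31 and type IV collagen basement membrane. Vessel area density from fluorescence images with threshold 30–50; sprouts and empty basement membrane sleeves examined by confocal microscopy. 3–8 mice/group; ANOVA, Fisher PLSD.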

[12] = system: Pancreatic islet cell carcinoma; experiment: Antivascular activity in pancreatic islet cell carcinoma in RIP-Tag2 mouse assessed as suppression of tumor regrowth by measuring reduction in vessel density at 75 mg/kg, po bid administered via gavage pretreated with OSI-930 for 7 days at 200 mg/kg, po followed by compound administration and measured after 1 day; assay type: functional, organism-based
[13] = system: Pancreatic islet cell carcinoma; experiment: Antivascular activity in pancreatic islet cell carcinoma in RIP-Tag2 mouse assessed as reduction in intratumoral hemorrhage by measuring reduction in TER-119 immunoreactivity at 75 mg/kg, po bid pretreated with OSI-930 for 7 days at 200 mg/kg, po followed by compound administration and measured after 4 days by confocal microscopic analysis relative to control; assay type: functional; set-up: scale not given: the % may be the effect or the level left; conditions: time 4 day
How it was run: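 Regrowth design in 10-week-old RIP-Tag2 mice: OSI-930 200 mg/kg gavage QD for 7 days, then 4 days of vehicle, 75 mg/kg gavage BID, or 20 mg/kg ip QD; controls received vehicle for 11 days. Perfusion-fixed sections stained for CD31 for vessel density or for the erythrocyte marker TER-119, quantified by confocal microscopy. 3–8 mice/group; ANOVA, Fisher PLSD.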

[14] = system: Pancreatic islet cell carcinoma; experiment: Additive antitumor activity in pancreatic islet cell carcinoma in RIP-Tag2 mouse assessed as reduction in proliferation by measuring reduction in phospho-histone H3 level at 100 mg/kg, po bid administered via gavage for 4 days in presence of OSI-930 by immunohistochemistry analysis; assay type: functional, organism-based; conditions: time 4.0 day
[15] = system: Pancreatic islet cell carcinoma; experiment: Additive antitumor activity in pancreatic islet cell carcinoma in RIP-Tag2 mouse assessed as induction of apoptosis by measuring increase in activated caspase-3 level at 100 mg/kg, po bid administered via gavage for 4 days in presence of OSI-930 by immunohistochemistry analysis relative to control; assay type: functional; conditions: time 4 day
Ephrin type-A receptor 2 = Ephrin type-A receptor 2 (Homo sapiens, UniProt P29317); experiment: Inhibition of EphA2 phosphorylation (unknown origin) by cell based assay
[16] = target: Phosphatidylinositol 4,5-bisphosphate 3-kinase catalytic subunit delta isoform (Homo sapiens) (UniProt O00329); experiment: Inhibition of PI3Kdelta (unknown origin) at 3 uM by Ambit Kinomescan assay relative to control
Phosphatidylinositol 4,5-bisphosphate 3-kinase catalytic subunit delta isoform (Homo sapiens), sequence (O00329 whole entry, canonical isoform): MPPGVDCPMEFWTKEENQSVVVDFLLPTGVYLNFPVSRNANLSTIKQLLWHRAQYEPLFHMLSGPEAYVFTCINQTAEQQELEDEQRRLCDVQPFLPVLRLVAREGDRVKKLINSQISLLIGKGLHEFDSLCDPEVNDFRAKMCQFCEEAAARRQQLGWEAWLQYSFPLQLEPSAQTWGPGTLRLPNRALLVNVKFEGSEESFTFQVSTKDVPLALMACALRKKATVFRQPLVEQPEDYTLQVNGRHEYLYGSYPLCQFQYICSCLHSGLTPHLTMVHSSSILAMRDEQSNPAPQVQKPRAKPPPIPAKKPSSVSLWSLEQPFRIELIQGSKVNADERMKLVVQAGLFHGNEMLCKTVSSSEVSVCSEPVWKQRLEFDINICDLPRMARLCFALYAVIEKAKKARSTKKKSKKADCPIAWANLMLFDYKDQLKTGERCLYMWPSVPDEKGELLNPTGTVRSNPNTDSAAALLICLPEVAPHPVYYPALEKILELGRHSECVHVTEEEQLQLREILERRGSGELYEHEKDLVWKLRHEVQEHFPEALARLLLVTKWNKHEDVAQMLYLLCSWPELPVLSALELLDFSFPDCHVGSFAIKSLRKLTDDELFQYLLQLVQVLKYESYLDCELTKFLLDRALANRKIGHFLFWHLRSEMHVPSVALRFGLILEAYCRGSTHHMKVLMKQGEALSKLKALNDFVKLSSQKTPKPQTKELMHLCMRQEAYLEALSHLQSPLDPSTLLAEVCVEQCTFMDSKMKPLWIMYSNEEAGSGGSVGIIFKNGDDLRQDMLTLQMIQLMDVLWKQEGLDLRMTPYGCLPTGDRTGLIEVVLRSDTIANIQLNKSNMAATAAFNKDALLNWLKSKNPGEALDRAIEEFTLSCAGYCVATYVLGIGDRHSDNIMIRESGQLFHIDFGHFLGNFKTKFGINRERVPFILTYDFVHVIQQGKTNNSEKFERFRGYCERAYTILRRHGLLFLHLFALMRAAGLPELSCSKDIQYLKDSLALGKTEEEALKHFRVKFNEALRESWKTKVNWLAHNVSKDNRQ

[17] = target: Phosphatidylinositol 4,5-bisphosphate 3-kinase catalytic subunit gamma isoform (Homo sapiens, UniProt P48736); experiment: Inhibition of PI3Kgamma (unknown origin) at 3 uM by Ambit Kinomescan assay relative to control
[18] = target: Dual specificity mitogen-activated protein kinase kinase 2 (Homo sapiens) (UniProt P36507); experiment: Inhibition of MEK2 (unknown origin)

IC50 (mTORC2): 0.007 µM | IC50 [1]: 0.19 µM | IC50 [2]: 9.3 µM | IC50 [3]: 3.2 µM | inhibition [4]: Dose-Dependent Effect | concentration at 337 h [5]: 25.6 µM | IC50 (Ephrin type-A receptor 2): > 40 µM | inhibition [16]: > 90% | inhibition [17]: > 90% | inhibition [18]: Active
SMILES: Nc1nccn2c1c(-c1cc3cccc(Cl)c3[nH]1)nc2[C@H]1CC[C@H](C(=O)O)CC1
inhibition (OVCAR-3): Active | Activity (GEO): Active | inhibition (Mus musculus [6]): Active | inhibition (Mus musculus [7]): Active | Activity [8]: 65% | Activity [9]: 48% | Activity [10]: inactive | Activity [11]: 23% | Activity [12]: inactive | Activity [13]: 50% | Activity [14]: Active | Activity [15]: 700%
